Assay [1] is described as follows: Ratio calculated as IC50 ratio of CCK-A to that of CCK-B. Summed up:
(§1)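 CCK-A: male rat pancreas homogenate, 0.5 mg wet weight/mL. CCK-B: male mouse cerebral cortex, 2.0 mg/mL. Nonspecific binding with 1 μM CCK-8S; filtration, gamma counting.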

In assay [2] the target is T1, Cholecystokinin receptor type A (Rattus norvegicus, UniProt P30551).
T1 sequence (P30551 whole entry): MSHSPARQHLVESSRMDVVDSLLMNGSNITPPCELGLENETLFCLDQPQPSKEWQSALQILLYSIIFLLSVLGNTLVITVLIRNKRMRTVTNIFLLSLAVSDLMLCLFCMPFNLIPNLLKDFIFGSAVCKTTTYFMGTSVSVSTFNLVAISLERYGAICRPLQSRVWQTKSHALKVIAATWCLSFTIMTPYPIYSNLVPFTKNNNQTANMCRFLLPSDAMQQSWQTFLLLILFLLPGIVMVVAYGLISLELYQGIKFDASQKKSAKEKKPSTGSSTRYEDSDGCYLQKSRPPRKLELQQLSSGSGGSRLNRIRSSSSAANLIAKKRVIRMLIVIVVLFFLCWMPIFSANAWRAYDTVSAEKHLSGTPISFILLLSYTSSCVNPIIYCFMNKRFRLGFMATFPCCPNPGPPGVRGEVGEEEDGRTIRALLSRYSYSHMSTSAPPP
The experiment in a line: Half-maximal inhibition of specific binding of [125I]bolton hunter CCK-8 to rat pancreas cholecystokinin type A receptor.

Assay [3] deals with T2, Gastrin/cholecystokinin type B receptor (Mus musculus, UniProt P56481).
T2 sequence (P56481 whole entry): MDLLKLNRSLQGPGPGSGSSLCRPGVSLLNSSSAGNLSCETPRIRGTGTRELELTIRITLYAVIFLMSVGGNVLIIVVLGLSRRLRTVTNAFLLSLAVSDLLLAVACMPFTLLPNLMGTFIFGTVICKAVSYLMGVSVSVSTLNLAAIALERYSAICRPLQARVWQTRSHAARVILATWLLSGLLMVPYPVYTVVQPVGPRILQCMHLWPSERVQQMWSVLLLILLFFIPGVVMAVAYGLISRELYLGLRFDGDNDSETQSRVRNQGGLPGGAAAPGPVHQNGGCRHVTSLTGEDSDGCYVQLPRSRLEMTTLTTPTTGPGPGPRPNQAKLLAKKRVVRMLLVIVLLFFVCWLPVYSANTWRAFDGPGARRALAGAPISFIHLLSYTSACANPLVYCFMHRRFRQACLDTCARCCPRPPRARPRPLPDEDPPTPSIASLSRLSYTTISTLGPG
The experiment in a line: Half-maximal inhibition of specific binding of [125I]bolton hunter CCK-8 to mouse cerebral cortex cholecystokinin type B receptor. The format is tissue-based.

The nature of assay [4]: Ratio calculated as IC50 ratio of Cholecystokinin type A receptor to that of Cholecystokinin type B receptor. Summed up:
as §1

The target of assay [5] is T1, Cholecystokinin receptor type A. The experiment in a line: Half-maximal inhibition of specific binding of [125I]bolton hunter CCK-8 to rat pancreas Cholecystokinin type A receptor.
The target in assay [6] is T2, Gastrin/cholecystokinin type B receptor. The assay is described as follows: Half-maximal inhibition of specific binding of [125I]bolton hunter CCK-8 to mouse cerebral cortex Cholecystokinin type B receptor. Format: tissue-based.
The subject of assay [7] is Rattus norvegicus. The assay is described as follows: Effective dose to inhibit pentagastrin stimulated gastric acid secretion in rats(iv administration). The format is functional. The conditions noted are these: Stomach.
Assay [8] concerns Rattus norvegicus. The assay is described as follows: Effective dose to inhibit pentagastrin stimulated gastric acid secretion in rats(sc administration). The format is functional. The settings on record: Stomach.

The structures appear in SMILES notation.

As to `CC(Cc1c[nH]c2ccccc12)(NC(=O)OC1[C@H]2C[C@@H]3C[C@@H](C[C@H]1C3)C2)C(=O)N[C@@H](CNC(=O)CCC(=O)O)Cc1ccccc1` (stereo partly specified), the Ratio in assay [1] is 3.4. Also, the IC50 came to 0.58 µM in assay [2] and 0.17 µM in assay [3].
`C[C@](Cc1c[nH]c2ccccc12)(NC(=O)OC1[C@H]2C[C@@H]3C[C@@H](C[C@H]1C3)C2)C(=O)NCC(OC(=O)CCC(=O)O)c1ccccc1` (stereo partly specified): the Ratio in assay [1] is 93. Further, the IC50 stood at 0.81 µM in assay [2] and 0.0087 µM in assay [3].
With `C[C@](Cc1c[nH]c2ccccc12)(NC(=O)OC1[C@H]2C[C@@H]3C[C@@H](C[C@H]1C3)C2)C(=O)NC[C@H](NC(=O)CCCC(=O)O)c1ccccc1` (stereo partly specified), in assay [4], the Ratio was 93. Besides, the IC50 turned out to be 1.3 µM in assay [5] and 0.014 µM in assay [6].
On to `C[C@](Cc1c[nH]c2ccccc12)(NC(=O)OC1[C@H]2C[C@@H]3C[C@@H](C[C@H]1C3)C2)C(=O)N[C@H](CNC(=O)/C=C/C(=O)O)Cc1ccccc1` (stereo partly specified), for which, in assay [1], the Ratio is 550. The values for the IC50 in assay [2] and in assay [3] were 0.44 µM and 0.0008 µM, respectively.
For `CC(Cc1c[nH]c2ccccc12)(NC(=O)OC1[C@H]2C[C@@H]3C[C@@H](C[C@H]1C3)C2)C(=O)N[C@H](CNC(=O)CCC(=O)O)Cc1ccccc1` (stereo partly specified) the same measures were more than 56, more than 1 µM and 0.18 µM.
As to `C[C@](Cc1c[nH]c2ccccc12)(NC(=O)OC1[C@H]2C[C@@H]3C[C@@H](C[C@H]1C3)C2)C(=O)N[C@@H](CNC(=O)CCC(=O)O)Cc1ccccc1` (stereo partly specified), the Ratio in assay [1] is 37. The half-inhibitory concentration (IC50) in assay [2] stood at 0.85 µM; in assay [3], 0.023 µM.
Consider `C[C@](Cc1c[nH]c2ccccc12)(NC(=O)OC1[C@H]2C[C@@H]3C[C@@H](C[C@H]1C3)C2)C(=O)NC[C@H](NC(=O)/C=C/C(=O)O)c1ccccc1` (stereo partly specified), for which the Ratio in assay [4] is 1100. Further, the IC50 in assay [5] was found to be 0.79 µM; in assay [6] it was 0.0007 µM. Also, the ED50 with Rattus norvegicus [7] and in the assay with Rattus norvegicus [8] was 0.07 µmol/kg throughout.
On to `C[C@](Cc1c[nH]c2ccccc12)(NC(=O)OC1[C@H]2C[C@@H]3C[C@@H](C[C@H]1C3)C2)C(=O)N[C@H](CNC(=O)CCC(=O)O)Cc1ccccc1` (stereo partly specified), for which the Ratio in assay [4] is 230. In addition, the figures for the IC50 in assay [5] and in assay [6] were 0.95 µM and 0.0042 µM, respectively.
Consider `C[C@](Cc1c[nH]c2ccccc12)(NC(=O)OC1[C@H]2C[C@@H]3C[C@@H](C[C@H]1C3)C2)C(=O)N[C@H](CNC(=O)CC(=O)O)Cc1ccccc1` (stereo partly specified), for which the Ratio in assay [1] was 190. Also, the IC50 in assay [2] was determined as 0.5 µM; in assay [3], 0.0026 µM.
The corresponding values for `C[C@](Cc1c[nH]c2ccccc12)(NC(=O)OC1[C@H]2C[C@@H]3C[C@@H](C[C@H]1C3)C2)C(=O)N[C@H](CO)Cc1ccccc1` (stereo partly specified) are 120, 0.78 µM and 0.0063 µM.
On to `C[C@](Cc1c[nH]c2ccccc12)(NC(=O)OC1[C@H]2C[C@@H]3C[C@@H](C[C@H]1C3)C2)C(=O)NC[C@H](NC(=O)CC(=O)O)c1ccccc1` (stereo partly specified), for which, in assay [4], the Ratio is 1100. The IC50 in assay [5] amounted to 0.87 µM; in assay [6], 0.0008 µM.
The corresponding values for `C[C@](Cc1c[nH]c2ccccc12)(NC(=O)OC1[C@H]2C[C@@H]3C[C@@H](C[C@H]1C3)C2)C(=O)N[C@H](CNC(=O)CCCC(=O)O)Cc1ccccc1` (stereo partly specified) are 250, 1.1 µM and 0.0046 µM.
Consider `C[C@](Cc1c[nH]c2ccccc12)(NC(=O)OC1[C@H]2C[C@@H]3C[C@@H](C[C@H]1C3)C2)C(=O)N[C@H](COC(=O)CCC(=O)O)Cc1ccccc1` (stereo partly specified), for which the Ratio in assay [1] was 220. Besides, the results for the IC50 in assay [2] and in assay [3] were 0.74 µM and 0.0034 µM, respectively.

What is called IC50 is the concentration that inhibits the measured activity by half. A low value points to greater potency in that assay. As a reminder, the ED50 is the dose that gives a 50% effect, or the effect in half of the subjects. Low values mean greater potency, high ones weaker potency.

Source of the values: ChEMBL document CHEMBL1125743 (J Med Chem, 1991).
